Among the data in the RNAGym collection of RNA variant scans (doi:10.1126/science.aae0568) are yeast fitness values, retold here.

The labels stand for the following.
B1: tRNA (parent)
chain: GUUCCGUUGGCGUAAUGGUAACGCGUCUCCCUCCUAAGGAGAAGACUGCGGGUUCGAGUCCCGUACGGAACG

This sample holds only a part of the variants without activity.

The data set covers variants of B1. The data set is described as follows: yeast fitness relative to wild type (ratio to wild type); higher = fitter; tRNA-Arg(CCU), competitive growth, 37 C, YPD. An outline of the steps:
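Changes in genotype frequencies gave Darwinian fitness relative to wild type. Frequencies were read by 100-nucleotide paired-end sequencing of gene amplicons before and after pooled Saccharomyces cerevisiae strains, carrying tRNA-Arg(CCU) gene variants at the native locus, were competed in YPD at 37°C for 24 hours in six replicates. A genotype was kept only with ≥ 100 starting reads, and estimates < 0.5 were set to 0.5.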
Regarding C27U U35C, the yeast fitness is 0.754. With G12A A57U, the yeast fitness worked out at 0.668. Consider C4U A37C G63A, for which the yeast fitness was determined as 0.593. C11A A42C C62A: the yeast fitness was not above 0.5. As for C29U C31U U54G A65U A69U, the figure is not above 0.5. For the variant G56A C60G, the yeast fitness was 0.681.

For the variant G17A U19A A21C G44C, the yeast fitness is not above 0.5. With C24A C33G A40C C55U the figure was 0.888; with C34G U53C C55G, not above 0.5. With C11G C46A the figure was 0.576. With A14C A40C U47C A57C the figure was not above 0.5; with C11G U13G, 0.599.

On to C4U G6A, for which the yeast fitness turned out to be 0.901. As for A21C C33G C34G U54A, the yeast fitness is not above 0.5. As for U35C, the figure is 0.817; as for U3A U13C G25A, 0.67. With C5A G52A G58C the figure was not above 0.5; with C4A U26C C27G C33G A37U G41A A57G C62G, not above 0.5. With C5U G23C U32C A42G U54A the figure was not above 0.5; with A14G C24U A43U A65C, not above 0.5.

C11U A14U U16C: the yeast fitness is not above 0.5. As for A15U C66U A70C, the figure is 0.566; as for C22G U32C U54A A65G, not above 0.5; as for U16C A36C, 0.675.

U13A: the yeast fitness was found to be 0.993. As for C11A C27G C33U G56A C61G, the figure is not above 0.5. As for U8A A40U A70C, the figure is 0.547; as for U8C U16A U19A C22U U28C, not above 0.5; as for G6A A20G C30G U35A G50A A65C, 0.517.

In the case of C4U A21G A70U, the yeast fitness is 0.78.

As to C11A A21C C30U C66U, the yeast fitness is 0.539.

As for U2G G10C U35G C46U A65C G67C, the yeast fitness is not above 0.5. With C29A G44A C49A U59A the figure was not above 0.5; with C5U A15U U19C, 0.672.

For U2G C33A G39C, the yeast fitness was not above 0.5.

For the variant C5U U19A C30A A42C U64C, the yeast fitness is not above 0.5. As for U13C G17A C22A G25A, the figure is not above 0.5; as for U26A C29A A45U G58A, not above 0.5; as for G41A G52C C61U C62U, not above 0.5.

In the case of U8G C24G U47C C61G, the yeast fitness is not above 0.5.

A14G C30A A42G G44A: the yeast fitness is 0.569. For the variant A15G C61A A69U, the yeast fitness was 0.643.

As to C30G G51C C61G, the yeast fitness is not above 0.5. As for U19G G41C C66U, the yeast fitness is not above 0.5. With U3A A14G G58A the figure was 0.883; with G25C C31G C34G G41A C61U A69U, not above 0.5. With G6C C11A A43U G48C the figure was not above 0.5; with A21G C46U C66U, 0.742.

C4G G18A A21G G25A G51C: the yeast fitness was not above 0.5. As for A20U A36U, the figure is 0.639; as for U3A G10C G39C G48A, not above 0.5. With G10A A15G C27U A42C G50C the figure was not above 0.5; with C34U G41C C60A, not above 0.5. With C4A C31U C34A A40G the figure was not above 0.5.

Turning to G52C U59G, the yeast fitness is 0.538. With C5G A45C U54G the figure was 0.622. Regarding A20G A57C C62G C66G, the yeast fitness is not above 0.5.

Regarding U3A U59A, the yeast fitness came out at 0.658. As for G9C A36U A40U G44A G63A, the figure is not above 0.5. As for G18A A21C C30U, the figure is not above 0.5; as for C4U C66A, 0.746. For the variant C24U A37C G50C A69U, the yeast fitness was not above 0.5.

Regarding U8A U13A, the yeast fitness is 0.606. Take U13C C33G A40G U59A: the yeast fitness is not above 0.5. With G10A U53A A65G the figure was not above 0.5; with U19C A37U C62A U64C, 0.725; with U2C C46U A65U, 1.06. As for U47C C49U G68C, the figure is 0.582; as for A15C A21U G39A, not above 0.5. Turning to C30A G50U, the yeast fitness came to 0.816. For G10A C34U, the yeast fitness is not above 0.5. Consider U2A A20C C33G C46U A70G, for which the yeast fitness is not above 0.5.

As to C4G G9A C27U C46G G48A C62G G68C, the yeast fitness is not above 0.5. On to A21G G39A U54C, for which the yeast fitness is 0.589. As for G51A G56A U59C, the figure is 0.565; as for U8A A14C C31A, 0.571. With A14C A20U C31U G38C G67A the figure was 0.53; with C5U C27U G58A C60G, not above 0.5. As for U13C A57G, the figure is 0.919; as for C5G C60G C62G G67C A69U, 0.654. On to C22G C29A, for which the yeast fitness is 0.662. With U32A C49U G68A the figure was not above 0.5; with U2A A20U A45C, 0.728; with C4U G23C A36C C66U, not above 0.5. With U2G A14G C27G G52C the figure was not above 0.5; with A20G C27A C31A, not above 0.5.

G38C A57G: the yeast fitness came out at 0.617. On to U13G A21C C46U G50A, for which the yeast fitness was determined as 0.582. Turning to G17C U53A, the yeast fitness came to 0.583.

On to C11U G23C C27A A69U, for which the yeast fitness was not above 0.5. With U16A A36G A57U A70G the figure was not above 0.5; with U2A A21C C22A C29U C49G, not above 0.5. As for C33U, the figure is 0.694; as for C24U U32A U54A, not above 0.5; as for C5G U7A, 0.792.

With C5G U7G, the yeast fitness was 0.564.

G17C G18C G44C U59A: the yeast fitness is not above 0.5.

On to C4A G6A A21C C24U A43G, for which the yeast fitness was not above 0.5.

In the case of C4U A42C C61G A65U, the yeast fitness was determined as 0.62. In the case of C4G C24U A42C C46A U54A, the yeast fitness was 0.623. Regarding G9C G10C C29G C46A C66U, the yeast fitness was not above 0.5. With C29G G38A A43G G50A, the yeast fitness is not above 0.5. For G9A G50A G67A, the yeast fitness was 0.652. As for C33G U54C C62A G68C, the figure is not above 0.5; as for U16C C34G G51A, 0.534; as for C4G A43C, 0.853. As to C49U G58A A65G, the yeast fitness worked out at 1. With A21G C31U C49U, the yeast fitness worked out at 0.97.

As to C31A A43U A57G, the yeast fitness was 0.559. Take C33U A43U C49G G50C C61U C66U: the yeast fitness is not above 0.5. As for A21G G68C, the figure is 0.949. For A21U C46G U47C G56A C60A, the yeast fitness is not above 0.5. As for C11A C31G A42U G67A, the figure is not above 0.5; as for G50U A69C, 0.958; as for G10A G48A, 0.636. On to U8C A36U G50C, for which the yeast fitness is not above 0.5.

As for C22A C24G G56C, the yeast fitness amounted to 0.786.

For U16A U47C A70G, the yeast fitness is 0.78. As for U19A G48A G68C, the figure is 0.626; as for A15C G39A U64C A65G, not above 0.5; as for C5U G56C C60A, 0.641.

On to C11A U59A G67C A69C, for which the yeast fitness is not above 0.5.

Consider G9C C27U U47G G50A, for which the yeast fitness was not above 0.5. Turning to A14G A42G C46G, the yeast fitness was determined as 0.517. In the case of C4G A43C C62A, the yeast fitness is not above 0.5.

As for A14C C27U C30U C34A C62A, the yeast fitness is not above 0.5. In the case of G12C G17C, the yeast fitness turned out to be 0.637. Turning to C31G G38A G52A C61A G63A, the yeast fitness is not above 0.5. With C22U U28C U54A A69U the figure was not above 0.5. Consider G9A U53G, for which the yeast fitness was 0.661. As for G48A G52A, the figure is 0.976; as for A20C A21G A57G, 0.744. With C29A G41A A43C the figure was 0.55.

On to G12C A65U, for which the yeast fitness was 0.735.

In the case of A36C G67A, the yeast fitness was determined as 0.607.

Take A21C C30G: the yeast fitness was 0.6. Turning to G12A A15C, the yeast fitness was 0.773. In the case of U53A A57C, the yeast fitness worked out at 0.623. With C4U C24G U26A U28G U32A the figure was not above 0.5.

Turning to C34G G41A A45G A57G C60G C62U, the yeast fitness was not above 0.5. With A45U G50A U64C the figure was 0.72; with U2C G12C, 0.831; with A14G C27A C49G U53A C62A, not above 0.5. Turning to C29G C61A, the yeast fitness is not above 0.5. In the case of C4A G39C G44C G52C, the yeast fitness was found to be 0.685. With C30A C31U A40U G56C A69C the figure was not above 0.5; with C4G C31A A42C, not above 0.5; with G56C A57C C61G, not above 0.5. As for U19C A20U C29U G41C, the figure is not above 0.5; as for C31A A42G, 0.766; as for C4A C30A, 0.837. Consider C24G A36U A37C A65C, for which the yeast fitness was not above 0.5. For the variant C4U U16A C61U, the yeast fitness came out at 0.708. On to U26G G48A, for which the yeast fitness amounted to 1.08. As for G17C, the figure is 0.7; as for G9C A45C A65C, not above 0.5; as for C4U C27U U54A, not above 0.5. Take C4U U32A: the yeast fitness was determined as 0.712.

As for G39C G52A, the yeast fitness stood at 0.76. As for C5G C22A A37G, the figure is not above 0.5; as for C29U A42U A43U U54C C55G, not above 0.5; as for A15C A36U C46G G56A C60A C62G C66A, not above 0.5. As to C33G U35G A37C A43C G44A U64C, the yeast fitness is not above 0.5. As for A15C G39A G67A, the figure is not above 0.5; as for U7C G17C A20G C27A G48A, 0.509; as for G18A U47C A57U, not above 0.5. For C11A G44C G56A C66U, the yeast fitness was found to be 0.552.
